Experimental data: ChEMBL document CHEMBL1154303, “Cytotoxic and antiplasmodial compounds from the roots of Strophioblachia fimbricalyx” (J Nat Prod, 2009)
Values after ≈ are worked out from the molar mass of the structure shown.

Assays:
MCF7 = assay: Cytotoxicity against human MCF7 cells by SRB assay; format: functional, cell-based
NCI-H187 = assay: Cytotoxicity against human NCI-H187 cells by SRB assay; format: functional, cell-based
Plasmodium falciparum = assay: Antiplasmodial activity against multidrug-resistant Plasmodium falciparum K1 assessed as [G-3H]hypoxanthine uptake after 24 hrs by scintillation counting; format: functional, organism-based; details: K1, 24 h
Method in brief: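 Microculture radioisotope technique on the multidrug-resistant K1 strain of P. falciparum; activity reported in µg/mL.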

Vero = assay: Cytotoxicity against african green monkey Vero cells by SRB assay; format: cell-based; details: Chlorocebus sabaeus
KB = assay: Cytotoxicity against human KB cells by SRB assay; format: functional, cell-based
[1] = test system: Radical scavenging activity; assay: Antioxidant activity assessed as DPPH radical scavenging activity; format: functional
Method in brief: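 DPPH radical-scavenging test run per a published method. Activity is expressed in µg/mL, and a positive control substance was included.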

Compound `COC1=Cc2c(cc(O)c3cc(C)c(OC)cc23)C(C)(C)C1=O` has an IC50 (MCF7) of 2.9 µg/mL (≈ 9.28 µM), an IC50 (NCI-H187) of 0.8 µg/mL (≈ 2.56 µM) and an IC50 (Plasmodium falciparum) of 2.7 µg/mL (≈ 8.64 µM). For the same compound, the IC50 (Vero) was 3.1 µg/mL (≈ 9.92 µM), the IC50 (KB) was 0.8 µg/mL (≈ 2.56 µM) and the IC50 [1] was 29.1 µg/mL (≈ 93.2 µM).

Compound `COc1cc2c(cc1C)c(OC)cc1cc(C)c(=O)c(OC)cc12` has an IC50 (MCF7) greater than 5 µg/mL, an IC50 (NCI-H187) greater than 5 µg/mL and an IC50 (Plasmodium falciparum) of 3.2 µg/mL (≈ 9.87 µM). The IC50 (Vero) was greater than 20 µg/mL, the IC50 (KB) was 4 µg/mL (≈ 12.3 µM) and the IC50 [1] was greater than 100 µg/mL.

With `COc1cc2c(cc1C)c(OC)cc1cc(C)c(=O)cc(OC)c12` the IC50 (MCF7) was greater than 5 µg/mL, the IC50 (NCI-H187) was greater than 5 µg/mL and the IC50 (Plasmodium falciparum) was greater than 20 µg/mL. For the same compound, the IC50 (Vero) was greater than 20 µg/mL, the IC50 (KB) was 3.9 µg/mL (≈ 12 µM) and the IC50 [1] was greater than 100 µg/mL.

`C[C@H]1[C@@H](O)O[C@@H]2O[C@@]3(C)CC[C@H]4[C@H](C)CC[C@@H]1[C@@]24OO3` [ARTENIMOL] was tested, and the IC50 (Plasmodium falciparum) was 0.004 µg/mL (≈ 0.0141 µM).

Compound `Cc1cc(C(C)(C)C)c(O)c(C(C)(C)C)c1` [BUTYLATED HYDROXYTOLUENE] has an IC50 [1] of 18.8 µg/mL (≈ 85.3 µM).

Work on `COc1cccc2c1C(=O)c1c(O)c3c(c(O)c1C2=O)C[C@@](O)(C(=O)CO)C[C@@H]3O[C@H]1C[C@H](N)[C@H](O)[C@H](C)O1` [DOXORUBICIN] yielded an IC50 (NCI-H187) of 0.04 µg/mL (≈ 0.0736 µM) and an IC50 (KB) of 0.13 µg/mL (≈ 0.239 µM).

Work on `Cc1c2ccncc2c(C)c2c1[nH]c1ccccc12` [ELLIPTECINE] yielded an IC50 (NCI-H187) of 0.44 µg/mL (≈ 1.79 µM), an IC50 (Vero) of 0.48 µg/mL (≈ 1.95 µM) and an IC50 (KB) of 0.48 µg/mL (≈ 1.95 µM).

With `COC1=Cc2c(cc(OC)c3cc(C)c(OC)cc23)C(C)(C)C1=O` [TRIGONOSTEMONE] the IC50 (MCF7) was greater than 5 µg/mL, the IC50 (NCI-H187) was greater than 5 µg/mL and the IC50 (Plasmodium falciparum) was greater than 20 µg/mL. It also gave an IC50 (Vero) greater than 20 µg/mL, an IC50 (KB) greater than 5 µg/mL and an IC50 [1] greater than 100 µg/mL.
